Reference: ChEMBL document CHEMBL4431303, “Minor Pyranonaphthoquinones from the Apothecia of the Lichen Ophioparma ventosa” (J Nat Prod, 2016)
≈ marks a conversion by molar mass, not a printed value. Calls of active or inactive are those of the source. The calls are words filed in the database; no cut-off is given here.

Legend:
[1] = Cytotoxicity against human Huh7D12 cells assessed as cell growth inhibition; type: functional, cell-based; settings: Huh-7D12
MDA-MB-231 = experiment: Cytotoxicity against human MDA-MB-231 cells assessed as cell growth inhibition; type: functional, cell-based
HCT-116 = experiment: Cytotoxicity against human HCT116 cells assessed as cell growth inhibition; type: functional, cell-based
Method in brief: (§1)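 Inhibition of proliferation tested on a panel of human lines: Huh7D12 (differentiated hepatocellular carcinoma), Caco 2 (differentiating colorectal adenocarcinoma), MDA-MB-231 (breast carcinoma), HCT-116 (actively proliferating colorectal carcinoma), PC3 (prostate carcinoma) and NCI-H2 (lung carcinoma). Diploid skin fibroblasts served as the normal control line. Result reported as IC50.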

Caco-2 = experiment: Cytotoxicity against human Caco2 cells assessed as cell growth inhibition; type: functional, cell-based
Fibroblast = experiment: Cytotoxicity against human Fibroblasts assessed as cell growth inhibition; type: cell-based; method in brief: as §1
[2] = Cytotoxicity against human NCI-H2 cells assessed as cell growth inhibition; type: functional, cell-based; method in brief: as §1
PC-3 = experiment: Cytotoxicity against human PC3 cells assessed as cell growth inhibition; type: functional, cell-based; method in brief: as §1
HaCaT = experiment: Cytotoxicity against human HaCaT cells assessed as cell growth inhibition incubated for 72 hrs by MTT assay; type: functional, cell-based
B16 = experiment: Cytotoxicity against mouse B16 cells assessed as cell growth inhibition incubated for 72 hrs by MTT assay; type: functional, cell-based; settings: B16, 72 h
[3] = Antioxidant activity after 5 mins by NBT assay; type: functional
Method in brief: (§2)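 Nonenzymatic superoxide scavenging read in 96-well plates. Final mixture: NADH 78 μM, NBT 50 μM, PMS 10 μM, test compound at 350, 116, 39 and 13 μM. Reagents in 16 mM Tris-HCl pH 8, compounds in DMSO. After 5 min at room temperature, absorbance at 560 nm against a no-PMS blank. IC50 taken from steady-state percent inhibition per dilution. Ascorbic acid as positive control. Triplicates averaged.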

[4] = Antioxidant activity assessed as superoxide anion radical scavenging activity after 5 mins by spectrophotometric analysis; type: functional; method in brief: as §2
[5] = Antioxidant activity assessed as DPPH radical scavenging activity after 5 mins by spectrophotometric analysis; type: functional

Row | IC50 [3] | IC50 [5] | IC50 [4] | Structure (SMILES) | IC50 [1] | IC50 (MDA-MB-231) | IC50 (HCT-116) | IC50 (Caco-2) | IC50 (Fibroblast) | IC50 [2] | IC50 (PC-3) | IC50 (HaCaT) | IC50 (B16) | inhibition [4]
1 |  |  |  | CC(=O)O[C@H]1C(=O)[C@@]2(C)[C@H]([C@H](OC(=O)c3ccccc3)[C@]3(O)C[C@H](OC(=O)[C@H](O)[C@@H](NC(=O)c4ccccc4)c4ccccc4)C(C)=C1C3(C)C)[C@]1(OC(C)=O)CO[C@@H]1C[C@@H]2O [PACLITAXEL] | 8 nM | 21 nM | 3 nM | 14 nM | > 0.25 µM | 20 nM | 4 nM |  |  | 
2 |  |  |  | CC[C@]1(O)C[C@H]2CN(CCc3c([nH]c4ccccc34)[C@@](C(=O)OC)(c3cc4c(cc3OC)N(C=O)[C@H]3[C@@](O)(C(=O)OC)[C@H](OC(C)=O)[C@]5(CC)C=CCN6CC[C@]43[C@@H]65)C2)C1 [VINCRISTINE] |  |  |  |  |  |  |  | 650 nM | 500 nM | 
3 | 22.1 µM |  |  | O=C1O[C@H]([C@@H](O)CO)C(O)=C1O [ASCORBIC ACID] |  |  |  |  |  |  |  |  |  | Active
4 |  |  |  | CC[C@H](CO)Nc1nc(NCc2ccccc2)c2ncn(C(C)C)c2n1 [SELICICLIB] |  |  |  |  | 7 µM | 18000 nM |  |  |  | 
5 | 49.9 µM | Not Active | 50 µM | COC1=CC(=O)c2c(O)c3c(c(O)c2C1=O)[C@@H]1O[C@@H](C)C[C@@H]1OC3=O |  |  |  |  |  |  |  | > 10000 nM | > 10000 nM | 
6 | 6.1 µM | Not Active |  | COC1=CC(=O)c2c(O)c3c(c(O)c2C1=O)[C@@H](OC)[C@H](C)OC3=O |  |  |  |  |  |  |  |  |  | Active
7 |  |  |  | COc1cccc2c1C(=O)c1c(O)c3c(c(O)c1C2=O)C[C@@](O)(C(=O)CO)C[C@@H]3O[C@H]1C[C@H](N)[C@H](O)[C@H](C)O1 [DOXORUBICIN] | 60 nM | 30 nM | 80 nM | 30 nM | 0.04 µM | 40 nM | 90 nM | 530 nM | 430 nM | 
8 | 1.9 µM | > 500 µg/mL |  | COC1=CC(=O)c2c(O)c3c(c(O)c2C1=O)C[C@H](C)OC3=O | 3000 nM | 10000 nM | 2600 nM | 4000 nM | 4 µM | 2500 nM | 4000 nM | 14200 nM | 2400 nM | Active

Row | Structure (SMILES) | IC50 [3] | IC50 [5] | IC50 [4] | IC50 [1] | IC50 (MDA-MB-231) | IC50 (HCT-116) | IC50 (Caco-2) | IC50 (Fibroblast) | IC50 [2] | IC50 (PC-3) | IC50 (HaCaT) | IC50 (B16) | inhibition [4]
9 | O=C(O)c1cc(O)c(O)c(O)c1 [GALLIC ACID] |  | 7.2 µg/mL (≈ 42.3 µM) |  |  |  |  |  |  |  |  |  |  | 
